Measurements as given in ChEMBL document CHEMBL1177683, “Synthesis and pharmacological evaluation of pyrazine N-acylhydrazone derivatives designed as novel analgesic and anti-inflammatory drug candidates” (2010).
Calls of active or inactive are those of the source. The rule behind the calls is not given here.

Assays:
[1] = test system: Mus musculus; assay: Analgesic activity in Swiss mouse assessed as increase in latency of paw licking at 100 umol/kg, po after 60 mins measured for 60 seconds by hot plate test (reference value: 4.9 +/- 0.5 seconds); type: functional
[2] = test system: Mus musculus; assay: Antinociceptive activity in Swiss mouse assessed as inhibition of acetic acid-induced abdominal constrictions at 100 umol/kg, po administered 40 mins before acetic acid challenge measured for 25 mins relative to control; type: functional; details: Abdomen
Procedure, shortened: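 Mice were dosed at 100 µmol/kg po in arabic gum (10 mL/kg), 40 min before 0.6% v/v acetic acid ip (0.1 mL/10 g). Writhes (abdominal contraction, pelvic rotation, hind-limb extension) were counted for 20 min starting 5 min post-injection. Results are expressed as % inhibition versus vehicle controls. Groups of 6 (control 10), ANOVA/Dunnett.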

[3] = test system: Mus musculus; assay: Analgesic activity in Swiss mouse assessed as increase in latency of paw licking at 100 umol/kg, po after 150 mins measured for 60 seconds by hot plate test (reference value: 5.1 +/- 0.4 seconds); type: functional
[4] = test system: Mus musculus; assay: Antiedematogenic activity in Swiss mouse assessed as inhibition of capsaicin-induced ear edema at 100 umol/kg, po administered 40 mins before capsaicin challenge measured after 30 mins relative to control
[5] = test system: Mus musculus; assay: Antiedematogenic activity in Swiss mouse assessed as decrease of capsaicin-induced ear edema weight at 100 umol/kg, po administered 40 mins before capsaicin challenge measured after 30 mins relative to control; parameters: scale not given: the % may be the effect or the level left
[6] = test system: Mus musculus; assay: Analgesic activity in Swiss mouse assessed as increase in latency of paw licking at 100 umol/kg, po after 90 mins measured for 60 seconds by hot plate test (reference value: 5.9 +/- 0.8 seconds); type: functional
[7] = test system: Mus musculus; assay: Analgesic activity in Swiss mouse assessed as increase in latency of paw licking at 100 umol/kg, po after 120 mins measured for 60 seconds by hot plate test (reference value: 5.6 +/- 0.5 seconds); type: functional
[8] = test system: Mus musculus; assay: Analgesic activity against formalin-induced acute pain in Swiss mouse assessed as decrease of time spent in paw licking at 100 umol/kg, po administered 40 mins before formalin challenge measured for 0 to 5 mins; type: functional, organism-based
Procedure, shortened: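 Male or female adult Swiss mice (20–30 g, 6–8 weeks), groups of 6, dosed orally in arabic gum vehicle (10 mL/kg) 40 min before 20 µL of 2.5% formalin (0.92% formaldehyde in saline) into ventral surface of right hind paw. Paw-licking time recorded 0–5 min (neurogenic phase) after injection; mean ± S.E.M. versus vehicle controls, ANOVA with Dunnett test.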

[9] = test system: Mus musculus; assay: Analgesic activity against formalin-induced acute pain in Swiss mouse assessed inhibition of nociception at 100 umol/kg, po administered 40 mins before formalin challenge measured for 15 to 30 mins relative to control; type: functional
Procedure, shortened: (§1)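 Mice, 6 per group, received 20 µL of 2.5% formalin (0.92% formaldehyde in saline) into the ventral surface of the right hind paw. Dosing was 100 µmol/kg po in arabic gum vehicle (10 mL/kg), 40 min beforehand. Time spent licking the injected paw was recorded over 0–5 min (neurogenic phase) and 15–30 min (inflammatory phase). Data are mean ± S.E.M., ANOVA/Dunnett versus vehicle.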

[10] = test system: Rattus norvegicus; assay: Antiinflammatory effect in complete Freund's adjuvant-induced Wistar rat arthritis model assessed as inhibition of paw edema at 100 umol/kg, po daily once administered on day 14 post adjuvant challenge measured on day 21 post adjuvant challenge; type: functional, organism-based
Procedure, shortened: (§2)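 Wistar rats (130–170 g) received 0.1 mL complete Freund's adjuvant into the right paw. On day 13, arthritic rats were grouped (n=6) with matched scores. Dosing was 100 µmol/kg po daily from day 14 to 21, with arabic gum vehicle (10 mL/kg) for controls. Paw volume was measured by […] on days 1 and 14–21. Data are mean ± S.E.M., ANOVA/Dunnett.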

[11] = test system: Rattus norvegicus; assay: Antiinflammatory effect in complete Freund's adjuvant-induced Wistar rat arthritis model assessed as inhibition of paw edema at 100 umol/kg, po daily once administered on day 14 post adjuvant challenge measured on day 16 post adjuvant challenge; type: functional, organism-based; procedure, shortened: as §2
[12] = test system: Mus musculus; assay: Analgesic activity against formalin-induced acute pain in Swiss mouse assessed as decrease of time spent in paw licking at 100 umol/kg, po administered 40 mins before formalin challenge measured for 15 to 30 mins; type: functional, organism-based; procedure, shortened: as §1
[13] = test system: Rattus norvegicus; assay: Antiinflammatory effect in complete Freund's adjuvant-induced Wistar rat arthritis model assessed as inhibition of paw edema at 100 umol/kg, po daily once administered on day 14 post adjuvant challenge measured on day 17 post adjuvant challenge; type: functional, organism-based; procedure, shortened: as §2
[14] = test system: Mus musculus; assay: Analgesic activity in Swiss mouse assessed as increase in latency of paw licking at 15 umol/kg, ip after 60 mins measured for 60 seconds by hot plate test (reference value: 4.9 +/- 0.5 seconds); type: functional
[15] = test system: Mus musculus; assay: Analgesic activity in Swiss mouse assessed as increase in latency of paw licking at 15 umol/kg, ip after 120 mins measured for 60 seconds by hot plate test (reference value: 5.6 +/- 0.5 seconds); type: functional
[16] = test system: Mus musculus; assay: Analgesic activity in Swiss mouse assessed as increase in latency of paw licking at 15 umol/kg, ip after 150 mins measured for 60 seconds by hot plate test (reference value: 5.1 +/- 0.4 seconds); type: functional
[17] = test system: Mus musculus; assay: Analgesic activity in Swiss mouse assessed as increase in latency of paw licking at 15 umol/kg, ip after 90 mins measured for 60 seconds by hot plate test (reference value: 5.9 +/- 0.8 seconds); type: functional

| SMILES | Time [1] [s] | inhibition in vivo at 100 µmol/kg [2] [%] | Time [3] [s] | inhibition in vivo at 100 µmol/kg [4] [%] | Activity [5] [%] | Time [6] [s] | Time [7] [s] | Activity [8] | inhibition in vivo at 100 µmol/kg [9] [%] | Activity [10] | Activity [11] | Activity [12] | Activity [13] | Time [14] [s] | Time [15] [s] | Time [16] [s] | Time [17] [s] |
| --- | --- | --- | --- | --- | --- | --- | --- | --- | --- | --- | --- | --- | --- | --- | --- | --- | --- |
| O=C(N/N=C/c1ccccc1O)c1cnccn1 | 4 | 73.1 | 5.2 | 42 | 33.9 | 5.2 | 6.4 | Active | 16.2 | – | – | – | – | – | – | – | – |
| COc1cc(/C=N/NC(=O)c2cnccn2)cc(OC)c1OC | 4 | 97.1 | 5.3 | 70 | 17.6 | 4.8 | 4.3 | – | 86 | Active | Active | Active | Active | – | – | – | – |
| CN1CC[C@]23c4c5ccc(O)c4O[C@H]2[C@@H](O)C=C[C@H]3[C@H]1C5 [MORPHINE] | – | – | – | – | – | – | – | – | – | – | – | – | – | 12.8 | 9.7 | 9.7 | 10.3 |
| O=C1CCC(N2C(=O)c3ccccc3C2=O)C(=O)N1 (stereo unspecified) [THALIDOMIDE] | 4.8 | 73.3 | 5.9 | 25.2 | 46.6 | 7.5 | 6.8 | – | 66.7 | Active | Active | – | Active | – | – | – | – |
